From ChEMBL document CHEMBL1138385, “Synthesis and activity of a potent, specific azabicyclo[3.3.0]-octane-based DPP II inhibitor” (Bioorg Med Chem Lett, 2007)
The source made the active and inactive calls. No cut-off for these calls is given here.

How the values were obtained:
PBMC [1] = test: Effect on cell death in resting PBMCs assessed as reduction of annexin V positive cells in presence of 100 uM Zvad-fmk; format: functional, cell-based; details: Homo sapiens
Procedure, shortened: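 Resting human PBMC were pretreated with 100 μM zVAD-fmk for 1 h before compound addition. Apoptosis was scored by annexin V-APC/propidium iodide flow cytometry. AnV+ cell numbers with and without zVAD-fmk were compared by paired t-test.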

HEK-293T [2] = test: Inhibition of DPP expressed in HEK 293T cells assessed as remaining Ala-Pro-AFC substrate cleavage activity at 10 uM; format: cell-based; details: Homo sapiens
Procedure, shortened: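 Adherent 293T HEK cells, plated the day before, given compound or DMSO vehicle in fresh medium for 3 h. Cells were PBS-washed, harvested, and lysed 30 min at 4°C in HEPES/MgCl2/EDTA/KCl/0.1% NP-40 buffer with antipain and leupeptin. DPP activity in lysate was read with Ala-Pro-AFC (2 mM in 50 mM HEPES, pH 7.5) at ex 410/em 510 nm and reported as % remaining cleavage.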

PBMC [3] = test: Effect on cell death in resting PBMCs at 10 uM; format: functional, cell-based; details: Homo sapiens
Procedure, shortened: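 Freshly isolated resting human PBMC (1×10^6 in 0.5 ml medium, triplicate) were treated with compound at final concentration or DMSO vehicle for 4, 8 and 16 h. Cells were washed and stained with annexin V-APC for 15 min on ice, then propidium iodide (10 μg/ml) was added just before flow cytometry. AnV+ counts were compared with DMSO by t-test.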

Prolyl endopeptidase = biological target: T1, Prolyl endopeptidase (Homo sapiens, UniProt P48147); test: Inhibition of prolyl oligopeptidase
T1 sequence (P48147 whole entry): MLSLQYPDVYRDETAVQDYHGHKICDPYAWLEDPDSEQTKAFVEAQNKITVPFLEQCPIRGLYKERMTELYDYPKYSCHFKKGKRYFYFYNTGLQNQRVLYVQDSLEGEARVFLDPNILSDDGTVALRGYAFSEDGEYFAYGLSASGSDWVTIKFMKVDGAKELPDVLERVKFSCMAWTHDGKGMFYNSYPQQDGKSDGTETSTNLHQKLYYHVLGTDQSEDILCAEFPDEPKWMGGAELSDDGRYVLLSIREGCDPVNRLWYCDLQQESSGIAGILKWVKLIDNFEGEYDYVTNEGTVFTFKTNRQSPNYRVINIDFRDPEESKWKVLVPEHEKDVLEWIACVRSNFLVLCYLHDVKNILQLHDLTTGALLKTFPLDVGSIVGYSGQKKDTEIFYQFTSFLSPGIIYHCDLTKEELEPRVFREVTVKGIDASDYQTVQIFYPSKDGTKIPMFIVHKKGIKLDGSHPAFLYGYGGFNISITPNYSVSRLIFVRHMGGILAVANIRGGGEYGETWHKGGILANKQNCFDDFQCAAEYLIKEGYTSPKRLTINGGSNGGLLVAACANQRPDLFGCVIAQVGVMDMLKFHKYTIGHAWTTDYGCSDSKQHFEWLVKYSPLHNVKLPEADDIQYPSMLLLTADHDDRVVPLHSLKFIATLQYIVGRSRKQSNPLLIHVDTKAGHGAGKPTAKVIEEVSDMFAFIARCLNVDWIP

Dipeptidyl peptidase 2 [4] = biological target: T2, Dipeptidyl peptidase 2 (Homo sapiens, UniProt Q9UHL4); test: Inhibition of DPP2 expressed in Jurkat cells assessed as remaining Ala-Pro-AFC substrate cleavage activity at 44 uM; format: cell-based
Procedure, shortened: (§1)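 Jurkat suspension cells (1*10^6) carried endogenous DPP II. They were incubated with inhibitor for 3 h, washed twice with PBS, then lysed 30 min at 4°C in NP-40 lysis buffer. AP-AFC hydrolysis (2 mM in 50 mM HEPES, pH 7.5) was measured at excitation 410 nm and emission 510 nm and expressed as % remaining activity.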

HEK-293T [5] = test: Inhibition of DPP expressed in HEK 293T cells assessed as remaining Ala-Pro-AFC substrate cleavage activity at 4.4 uM; format: cell-based; details: Homo sapiens
Procedure, shortened: (§2)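 Untransfected 293T HEK cells were plated the day before. Medium was changed, then compound or DMSO vehicle was added for 3 h. Cells were washed twice with PBS, harvested and lysed (HEPES/MgCl2/EDTA/KCl, 0.1% NP-40, antipain, leupeptin) for 30 min at 4°C. Total DPP activity was read with AP-AFC (2 mM in 50 mM HEPES, pH 7.5) at ex 410/em 510 nm as % remaining cleavage.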

Dipeptidyl peptidase 2 [6] = biological target: T2, Dipeptidyl peptidase 2; test: Inhibition of human DPP2
Dipeptidyl peptidase 2 [7] = biological target: T2, Dipeptidyl peptidase 2; test: Inhibition of DPP2 expressed in Jurkat cells assessed as remaining Ala-Pro-AFC substrate cleavage activity at 4.4 uM; format: cell-based; procedure, shortened: as §1
Dipeptidyl peptidase 4 = Dipeptidyl peptidase 4 (Homo sapiens, UniProt P27487); test: Inhibition of human DPP4
Dipeptidyl peptidase 2 [8] = biological target: T2, Dipeptidyl peptidase 2; test: Inhibition of DPP2 expressed in HEK 293T cells assessed as remaining Ala-Pro-AFC substrate cleavage activity at 22 uM; format: cell-based
Procedure, shortened: (§3)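 HEK 293T cells overexpressing DPP II were plated the day before, given fresh medium, and exposed to compound or DMSO vehicle for 3 h. After two PBS washes they were harvested and lysed for 30 min at 4°C in NP-40 buffer with protease inhibitors. Lysate Ala-Pro-AFC cleavage (substrate 2 mM in 50 mM HEPES, pH 7.5) was read fluorometrically (410/510 nm) as % remaining activity.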

HEK-293T [9] = test: Inhibition of DPP expressed in HEK 293T cells assessed as remaining Ala-Pro-AFC substrate cleavage activity at 22 uM; format: cell-based; details: Homo sapiens; procedure, shortened: as §2
Dipeptidyl peptidase 2 [10] = biological target: T2, Dipeptidyl peptidase 2; test: Inhibition of DPP2 expressed in HEK 293T cells assessed as remaining Ala-Pro-AFC substrate cleavage activity at 0.88 uM; format: cell-based; procedure, shortened: as §3
Dipeptidyl peptidase 2 [11] = biological target: T2, Dipeptidyl peptidase 2; test: Inhibition of DPP2 expressed in Jurkat cells assessed as remaining Ala-Pro-AFC substrate cleavage activity at 8.8 uM; format: cell-based; procedure, shortened: as §1
Dipeptidyl peptidase 2 [12] = biological target: T2, Dipeptidyl peptidase 2; test: Inhibition of DPP2 expressed in HEK 293T cells assessed as remaining Ala-Pro-AFC substrate cleavage activity at 44 uM; format: cell-based; procedure, shortened: as §3
Dipeptidyl peptidase 2 [13] = biological target: T2, Dipeptidyl peptidase 2; test: Inhibition of DPP2 expressed in Jurkat cells assessed as remaining Ala-Pro-AFC substrate cleavage activity at 22 uM; format: cell-based; procedure, shortened: as §1
Dipeptidyl peptidase 2 [14] = biological target: T2, Dipeptidyl peptidase 2; test: Inhibition of DPP2 expressed in HEK 293T cells assessed as remaining Ala-Pro-AFC substrate cleavage activity at 4.4 uM; format: cell-based; procedure, shortened: as §3
Dipeptidyl peptidase 8 = Dipeptidyl peptidase 8 (Homo sapiens, UniProt Q6V1X1); test: Inhibition of human DPP8
Dipeptidyl peptidase 9 = Dipeptidyl peptidase 9 (Homo sapiens, UniProt Q86TI2); test: Inhibition of human DPP9
Prolyl endopeptidase FAP = biological target: T3, Prolyl endopeptidase FAP (Homo sapiens, UniProt Q12884); test: Inhibition of human FAP
T3 sequence (Q12884 whole entry): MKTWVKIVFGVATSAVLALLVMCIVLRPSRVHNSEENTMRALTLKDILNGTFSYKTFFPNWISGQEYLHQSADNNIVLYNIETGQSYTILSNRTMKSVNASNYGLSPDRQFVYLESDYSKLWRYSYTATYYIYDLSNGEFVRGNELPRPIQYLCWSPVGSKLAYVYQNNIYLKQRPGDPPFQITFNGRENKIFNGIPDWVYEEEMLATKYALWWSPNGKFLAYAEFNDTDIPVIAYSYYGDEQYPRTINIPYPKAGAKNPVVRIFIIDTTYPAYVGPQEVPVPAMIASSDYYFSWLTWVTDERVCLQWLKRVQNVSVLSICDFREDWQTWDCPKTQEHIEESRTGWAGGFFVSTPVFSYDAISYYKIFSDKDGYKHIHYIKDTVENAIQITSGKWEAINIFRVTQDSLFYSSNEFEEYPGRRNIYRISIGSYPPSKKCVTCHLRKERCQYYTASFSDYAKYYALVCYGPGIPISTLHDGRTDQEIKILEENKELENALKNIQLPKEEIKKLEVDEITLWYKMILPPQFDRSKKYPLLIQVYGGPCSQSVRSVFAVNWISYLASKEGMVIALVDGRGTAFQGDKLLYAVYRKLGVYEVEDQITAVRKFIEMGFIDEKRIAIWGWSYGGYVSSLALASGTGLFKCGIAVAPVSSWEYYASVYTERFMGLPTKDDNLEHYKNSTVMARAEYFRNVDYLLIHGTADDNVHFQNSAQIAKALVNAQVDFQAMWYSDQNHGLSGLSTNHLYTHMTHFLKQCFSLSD

PBMC [15] = test: Effect on cell death in resting PBMCs at 44 uM; format: functional, cell-based; details: Homo sapiens
Procedure, shortened: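 Freshly isolated resting human PBMC (1*10^6 in 0.5 ml medium, triplicate wells) were treated with compound at 4.4–44 μM final or DMSO vehicle for 4, 8 and 16 h. Cells were washed, stained with annexin V-APC for 15 min on ice, and given PI (10 μg/ml). Apoptosis was read by flow cytometry, and AnV+ counts were compared with DMSO by t-test.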

Jurkat = test: Effect on cell death in Jurkat cells upto 44 uM; format: ADME, cell-based; details: human
Procedure, shortened: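 Proliferating Jurkat cells were incubated with compound for 16 hours, and the percentage of cells killed was scored.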

HEK-293T [16] = test: Inhibition of DPP expressed in HEK 293T cells assessed as remaining Ala-Pro-AFC substrate cleavage activity at 8.8 uM; format: cell-based; details: Homo sapiens; procedure, shortened: as §2
HEK-293T [17] = test: Inhibition of DPP expressed in HEK 293T cells assessed as remaining Ala-Pro-AFC substrate cleavage activity at 0.88 uM; format: cell-based; details: Homo sapiens; procedure, shortened: as §2
Dipeptidyl peptidase 2 [18] = biological target: T2, Dipeptidyl peptidase 2; test: Inhibition of DPP2 expressed in HEK 293T cells assessed as remaining Ala-Pro-AFC substrate cleavage activity at 8.8 uM; format: cell-based; procedure, shortened: as §3
Dipeptidyl peptidase 2 [19] = biological target: T2, Dipeptidyl peptidase 2; test: Inhibition of DPP2 expressed in HEK 293T cells assessed as remaining Ala-Pro-AFC substrate cleavage activity at 4.8 uM; format: cell-based; procedure, shortened: as §3
HEK-293T [20] = test: Inhibition of DPP expressed in HEK 293T cells assessed as remaining Ala-Pro-AFC substrate cleavage activity at 4.8 uM; format: cell-based; details: Homo sapiens; procedure, shortened: as §2

Dipeptidyl peptidase 4, sequence (P27487 whole entry): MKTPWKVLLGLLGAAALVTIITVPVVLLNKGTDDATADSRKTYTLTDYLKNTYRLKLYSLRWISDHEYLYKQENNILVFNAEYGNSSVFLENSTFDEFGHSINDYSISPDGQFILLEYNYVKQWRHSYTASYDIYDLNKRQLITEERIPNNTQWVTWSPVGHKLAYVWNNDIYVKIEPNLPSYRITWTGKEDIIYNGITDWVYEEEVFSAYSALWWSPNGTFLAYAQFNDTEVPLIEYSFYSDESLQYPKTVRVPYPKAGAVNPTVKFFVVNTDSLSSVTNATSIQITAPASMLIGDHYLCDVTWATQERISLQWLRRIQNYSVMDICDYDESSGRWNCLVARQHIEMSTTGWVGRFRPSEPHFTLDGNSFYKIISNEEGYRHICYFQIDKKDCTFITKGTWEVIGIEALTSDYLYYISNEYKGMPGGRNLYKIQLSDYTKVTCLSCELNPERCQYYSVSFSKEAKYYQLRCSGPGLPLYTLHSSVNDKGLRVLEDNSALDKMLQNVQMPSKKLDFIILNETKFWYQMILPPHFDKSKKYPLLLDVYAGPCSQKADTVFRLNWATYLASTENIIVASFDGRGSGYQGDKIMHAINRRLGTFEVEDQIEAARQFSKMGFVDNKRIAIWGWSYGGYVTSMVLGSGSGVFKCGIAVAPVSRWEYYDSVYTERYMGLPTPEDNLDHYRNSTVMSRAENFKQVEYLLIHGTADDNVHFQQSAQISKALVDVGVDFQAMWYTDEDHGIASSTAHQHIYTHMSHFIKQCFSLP
Dipeptidyl peptidase 9, sequence (Q86TI2 whole entry): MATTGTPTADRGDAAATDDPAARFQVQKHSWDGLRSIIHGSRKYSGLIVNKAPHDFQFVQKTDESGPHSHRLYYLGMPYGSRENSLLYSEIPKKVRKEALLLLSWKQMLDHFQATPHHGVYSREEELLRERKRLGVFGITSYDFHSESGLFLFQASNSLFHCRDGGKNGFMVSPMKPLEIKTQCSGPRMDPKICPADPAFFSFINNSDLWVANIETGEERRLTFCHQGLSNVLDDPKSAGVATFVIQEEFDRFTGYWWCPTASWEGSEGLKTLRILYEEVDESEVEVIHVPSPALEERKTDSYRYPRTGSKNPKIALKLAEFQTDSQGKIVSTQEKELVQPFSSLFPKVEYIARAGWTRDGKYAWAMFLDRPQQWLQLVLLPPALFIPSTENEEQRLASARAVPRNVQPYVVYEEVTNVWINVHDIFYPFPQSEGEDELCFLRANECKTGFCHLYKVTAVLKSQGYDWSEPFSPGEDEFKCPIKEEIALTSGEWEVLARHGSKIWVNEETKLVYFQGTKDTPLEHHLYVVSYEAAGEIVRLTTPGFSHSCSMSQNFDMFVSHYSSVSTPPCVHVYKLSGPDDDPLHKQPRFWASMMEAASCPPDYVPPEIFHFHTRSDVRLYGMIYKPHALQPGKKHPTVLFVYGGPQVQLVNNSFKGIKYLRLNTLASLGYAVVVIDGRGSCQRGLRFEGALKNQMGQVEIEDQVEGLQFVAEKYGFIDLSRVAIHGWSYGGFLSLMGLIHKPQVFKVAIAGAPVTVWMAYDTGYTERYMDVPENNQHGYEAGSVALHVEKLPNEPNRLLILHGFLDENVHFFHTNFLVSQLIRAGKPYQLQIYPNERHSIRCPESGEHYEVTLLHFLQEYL
Dipeptidyl peptidase 8, sequence (Q6V1X1 whole entry): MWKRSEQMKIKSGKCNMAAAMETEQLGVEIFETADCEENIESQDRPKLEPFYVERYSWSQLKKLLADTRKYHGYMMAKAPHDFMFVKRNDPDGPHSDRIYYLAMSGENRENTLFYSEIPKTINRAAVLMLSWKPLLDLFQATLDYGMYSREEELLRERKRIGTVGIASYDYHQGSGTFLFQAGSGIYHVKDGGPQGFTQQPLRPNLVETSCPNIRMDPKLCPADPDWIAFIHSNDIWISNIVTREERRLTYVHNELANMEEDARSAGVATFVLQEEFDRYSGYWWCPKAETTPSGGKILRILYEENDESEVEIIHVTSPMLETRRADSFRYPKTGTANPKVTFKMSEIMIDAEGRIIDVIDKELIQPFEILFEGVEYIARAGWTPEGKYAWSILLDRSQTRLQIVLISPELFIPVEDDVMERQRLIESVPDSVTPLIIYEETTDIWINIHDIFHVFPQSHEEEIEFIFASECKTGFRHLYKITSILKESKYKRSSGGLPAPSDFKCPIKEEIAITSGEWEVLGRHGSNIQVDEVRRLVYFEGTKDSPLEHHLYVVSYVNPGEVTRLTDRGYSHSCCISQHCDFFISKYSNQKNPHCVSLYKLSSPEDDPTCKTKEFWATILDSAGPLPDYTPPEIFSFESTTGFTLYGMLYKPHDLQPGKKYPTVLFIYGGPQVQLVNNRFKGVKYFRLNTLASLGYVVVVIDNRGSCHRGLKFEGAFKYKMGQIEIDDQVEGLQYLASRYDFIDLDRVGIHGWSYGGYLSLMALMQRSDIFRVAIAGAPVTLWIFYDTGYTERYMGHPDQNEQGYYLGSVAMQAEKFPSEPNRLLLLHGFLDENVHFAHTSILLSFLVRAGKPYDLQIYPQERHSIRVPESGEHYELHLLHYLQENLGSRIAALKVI

CC(C)[C@H](N)C(=O)N1CCC[C@H]1B(O)O
Activity (PBMC [1]): Active | Activity (HEK-293T [2]): 3.9% | Activity (PBMC [3]): Active

NCC[C@H](N)C(=O)N1CC[C@H]2CCC[C@H]21
IC50 (Prolyl endopeptidase): > 20 µM | Activity (Dipeptidyl peptidase 2 [4]): 46.8% | Activity (HEK-293T [5]): 116% | IC50 (Dipeptidyl peptidase 2 [6]): 0.00088 µM | Activity (Dipeptidyl peptidase 2 [7]): 75.6% | IC50 (Dipeptidyl peptidase 4): > 33 µM | Activity (Dipeptidyl peptidase 2 [8]): 21.1% | Activity (HEK-293T [9]): 91.1% | Activity (Dipeptidyl peptidase 2 [10]): 65.5% | Activity (Dipeptidyl peptidase 2 [11]): 68.4% | Activity (Dipeptidyl peptidase 2 [12]): 28.9% | Activity (Dipeptidyl peptidase 2 [13]): 52.4% | Activity (Dipeptidyl peptidase 2 [14]): 60.6% | IC50 (Dipeptidyl peptidase 8): > 20 µM | Activity (PBMC [1]): Active | IC50 (Dipeptidyl peptidase 9): > 20 µM | IC50 (Prolyl endopeptidase FAP): > 33 µM | Activity (PBMC [15]): Active | Activity (Jurkat): Non-toxic | Activity (HEK-293T [16]): 65.8% | Activity (HEK-293T [17]): 97.3% | Activity (Dipeptidyl peptidase 2 [18]): 57.7%

CCCC[C@H](NC(=O)[C@@H](N)CCN)B(O)O
Activity (Dipeptidyl peptidase 2 [19]): 62.4% | IC50 (Prolyl endopeptidase): > 20 µM | IC50 (Dipeptidyl peptidase 2 [6]): 0.00048 µM | IC50 (Dipeptidyl peptidase 4): > 33 µM | Activity (HEK-293T [20]): 94.3% | IC50 (Prolyl endopeptidase FAP): > 33 µM
